# Experimental data reported in ChEMBL document CHEMBL4431336, “Ligand-based virtual screen for the discovery of novel M5 inhibitor chemotypes” (Bioorg Med Chem Lett, 2016).
# pIC50, pKi: −log10 of the molar value. Active and inactive are the calls of the source. The calls are words filed in the database; no cut-off is given here.
# Legend:
# [1] = molecular target: T1, Muscarinic acetylcholine receptor M5 (Homo sapiens, UniProt P08912); assay: Antagonist activity at human muscarinic M5 receptor assessed as inhibition of acetylcholine-induced calcium response; format: functional; conditions: for pIC50: read-out: IC50
# T1 sequence (P08912 whole entry): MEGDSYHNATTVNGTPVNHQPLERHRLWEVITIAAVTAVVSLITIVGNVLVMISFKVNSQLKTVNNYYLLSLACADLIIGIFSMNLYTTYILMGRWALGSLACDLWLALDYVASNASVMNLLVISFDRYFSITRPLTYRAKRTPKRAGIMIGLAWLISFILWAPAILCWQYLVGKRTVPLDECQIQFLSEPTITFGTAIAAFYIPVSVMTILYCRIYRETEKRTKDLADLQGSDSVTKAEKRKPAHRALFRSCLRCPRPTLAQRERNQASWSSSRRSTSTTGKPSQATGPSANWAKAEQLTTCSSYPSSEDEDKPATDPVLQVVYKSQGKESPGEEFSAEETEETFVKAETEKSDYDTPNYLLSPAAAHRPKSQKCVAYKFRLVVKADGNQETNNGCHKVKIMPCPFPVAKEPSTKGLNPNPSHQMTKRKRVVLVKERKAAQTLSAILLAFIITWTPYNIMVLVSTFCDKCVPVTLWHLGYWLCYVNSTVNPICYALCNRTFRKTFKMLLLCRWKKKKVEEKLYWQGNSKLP
# How it was run: (§1)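 Concentration–response curves (10-point) run in cells expressing human M1, M2, M3, M4 or M5 receptors, n=3. IC50 comes from the curves, with pIC50 also reported. The residual ACh response at 30 μM is given as % ACh min (mean±SEM).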
# [2] = molecular target: T2, Muscarinic acetylcholine receptor M5 (Homo sapiens) (UniProt P08912); assay: Antagonist activity at human muscarinic M5 receptor assessed as inhibition of acetylcholine-induced calcium response at 10 uM; format: functional
# T2 sequence (whole entry): T1 sequence (P08912 whole entry)
# How it was run: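 Single-point functional assay in hM5 cells challenged with an EC80 of ACh, compound at 10 μM. Result is % inhibition, averaged from three determinations.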
# [3] = molecular target: T3, Muscarinic acetylcholine receptor M2 (Homo sapiens, UniProt P08172); assay: Antagonist activity at human muscarinic M2 receptor assessed as inhibition of acetylcholine-induced calcium response; format: functional; how it was run: as §1
# T3 sequence (P08172 whole entry): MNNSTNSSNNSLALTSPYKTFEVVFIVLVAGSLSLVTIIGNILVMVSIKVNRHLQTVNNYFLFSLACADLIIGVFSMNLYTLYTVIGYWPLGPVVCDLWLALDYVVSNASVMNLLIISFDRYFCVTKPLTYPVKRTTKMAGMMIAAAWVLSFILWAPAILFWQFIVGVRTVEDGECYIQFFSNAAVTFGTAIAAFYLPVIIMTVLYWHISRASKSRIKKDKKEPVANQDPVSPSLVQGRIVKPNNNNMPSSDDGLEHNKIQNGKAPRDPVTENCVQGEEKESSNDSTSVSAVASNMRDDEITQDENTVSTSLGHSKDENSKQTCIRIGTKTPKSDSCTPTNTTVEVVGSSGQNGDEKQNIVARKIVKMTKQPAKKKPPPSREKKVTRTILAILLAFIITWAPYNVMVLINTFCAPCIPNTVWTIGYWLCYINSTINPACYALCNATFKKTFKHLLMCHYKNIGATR
# [4] = molecular target: T4, Muscarinic acetylcholine receptor M3 (Homo sapiens, UniProt P20309); assay: Antagonist activity at human muscarinic M3 receptor assessed as minimum acetylcholine-induced calcium response at 30 uM; format: functional; design: scale not given: the % may be the effect or the level left; how it was run: as §1
# Target sequence in this assay (P20309 whole entry, looked up): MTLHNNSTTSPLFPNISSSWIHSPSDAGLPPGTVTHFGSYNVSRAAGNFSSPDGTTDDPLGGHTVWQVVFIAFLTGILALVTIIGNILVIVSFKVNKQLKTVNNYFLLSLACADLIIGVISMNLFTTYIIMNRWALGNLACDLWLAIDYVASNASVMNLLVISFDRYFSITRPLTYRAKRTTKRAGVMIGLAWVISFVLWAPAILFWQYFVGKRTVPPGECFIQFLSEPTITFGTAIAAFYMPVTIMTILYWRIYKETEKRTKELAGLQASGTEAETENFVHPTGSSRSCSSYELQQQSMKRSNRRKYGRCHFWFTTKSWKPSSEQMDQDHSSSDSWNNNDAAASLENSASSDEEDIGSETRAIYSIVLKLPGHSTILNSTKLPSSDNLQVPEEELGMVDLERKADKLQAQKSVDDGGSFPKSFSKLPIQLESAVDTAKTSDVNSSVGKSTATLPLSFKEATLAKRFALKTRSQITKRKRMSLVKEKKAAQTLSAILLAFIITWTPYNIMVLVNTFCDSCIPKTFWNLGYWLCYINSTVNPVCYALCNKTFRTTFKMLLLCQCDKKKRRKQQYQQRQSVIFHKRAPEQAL
# [5] = molecular target: T1, Muscarinic acetylcholine receptor M5; assay: Displacement of [3H]NMS from human muscarinic M5 receptor
# How it was run: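 Competition binding against [3H]-N-methylscopolamine in membranes prepared from cells expressing human M5, n=3.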
# [6] = molecular target: T5, Muscarinic acetylcholine receptor M1 (Homo sapiens, UniProt P11229); assay: Antagonist activity at human muscarinic M1 receptor assessed as inhibition of acetylcholine-induced calcium response; format: functional; how it was run: as §1
# T5 sequence (P11229 whole entry): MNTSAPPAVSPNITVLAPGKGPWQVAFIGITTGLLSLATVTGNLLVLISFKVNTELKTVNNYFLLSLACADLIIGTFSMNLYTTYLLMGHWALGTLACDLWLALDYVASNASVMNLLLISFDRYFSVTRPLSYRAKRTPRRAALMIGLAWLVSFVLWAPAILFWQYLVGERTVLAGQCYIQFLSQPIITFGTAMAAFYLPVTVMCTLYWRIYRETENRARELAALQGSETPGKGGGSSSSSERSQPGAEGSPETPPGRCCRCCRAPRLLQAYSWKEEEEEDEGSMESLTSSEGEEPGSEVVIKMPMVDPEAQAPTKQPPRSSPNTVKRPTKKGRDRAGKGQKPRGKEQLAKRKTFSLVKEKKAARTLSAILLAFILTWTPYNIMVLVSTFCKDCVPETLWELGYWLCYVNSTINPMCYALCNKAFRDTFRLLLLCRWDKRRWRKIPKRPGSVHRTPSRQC
# [7] = molecular target: T6, Muscarinic acetylcholine receptor M2 (Homo sapiens) (UniProt P08172); assay: Antagonist activity at human muscarinic M2 receptor assessed as minimum acetylcholine-induced calcium response at 30 uM; format: functional; design: scale not given: the % may be the effect or the level left; how it was run: as §1
# T6 sequence (whole entry): T3 sequence (P08172 whole entry)
# [8] = molecular target: T4, Muscarinic acetylcholine receptor M3; assay: Antagonist activity at human muscarinic M3 receptor assessed as inhibition of acetylcholine-induced calcium response; format: functional; how it was run: as §1
# Target sequence in this assay (P20309 whole entry): as the sequence (P20309 whole entry, looked up) above
# [9] = molecular target: T7, Muscarinic acetylcholine receptor M1 (Homo sapiens) (UniProt P11229); assay: Antagonist activity at human muscarinic M1 receptor assessed as minimum acetylcholine-induced calcium response at 30 uM; format: functional; design: scale not given: the % may be the effect or the level left; how it was run: as §1
# T7 sequence (whole entry): T5 sequence (P11229 whole entry)
# [10] = molecular target: T2, Muscarinic acetylcholine receptor M5 (Homo sapiens); assay: Antagonist activity at human muscarinic M5 receptor assessed as minimum acetylcholine-induced calcium response at 10 uM; format: functional; design: scale not given: the % may be the effect or the level left
# [11] = molecular target: T8, Muscarinic acetylcholine receptor M4 (Homo sapiens) (UniProt P08173); assay: Antagonist activity at human muscarinic M4 receptor assessed as minimum acetylcholine-induced calcium response at 30 uM; format: functional; design: scale not given: the % may be the effect or the level left; how it was run: as §1
# T8 sequence (whole entry): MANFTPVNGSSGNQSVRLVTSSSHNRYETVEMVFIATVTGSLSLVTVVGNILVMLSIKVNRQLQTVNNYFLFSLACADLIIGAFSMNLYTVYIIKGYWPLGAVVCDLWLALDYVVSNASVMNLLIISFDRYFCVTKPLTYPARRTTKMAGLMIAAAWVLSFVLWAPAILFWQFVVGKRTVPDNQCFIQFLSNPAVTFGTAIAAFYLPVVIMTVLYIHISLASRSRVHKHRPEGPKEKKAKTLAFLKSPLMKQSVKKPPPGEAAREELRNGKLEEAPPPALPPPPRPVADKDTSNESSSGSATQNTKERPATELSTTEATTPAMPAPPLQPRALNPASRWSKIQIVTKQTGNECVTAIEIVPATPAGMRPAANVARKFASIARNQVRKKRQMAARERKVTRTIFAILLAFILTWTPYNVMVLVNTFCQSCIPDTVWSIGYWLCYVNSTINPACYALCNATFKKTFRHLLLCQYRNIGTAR
# [12] = molecular target: T2, Muscarinic acetylcholine receptor M5 (Homo sapiens); assay: Antagonist activity at human muscarinic M5 receptor assessed as minimum acetylcholine-induced calcium response at 30 uM; format: functional; design: scale not given: the % may be the effect or the level left; how it was run: as §1
# [13] = molecular target: T9, Muscarinic acetylcholine receptor M4 (Homo sapiens, UniProt P08173); assay: Antagonist activity at human muscarinic M4 receptor assessed as inhibition of acetylcholine-induced calcium response; format: functional; how it was run: as §1
# T9 sequence (P08173 whole entry): T8 sequence (whole entry)
# [14] = molecular target: T2, Muscarinic acetylcholine receptor M5 (Homo sapiens); assay: Antagonist activity at human muscarinic M5 receptor assessed as inhibition of acetylcholine-induced calcium response at 30 uM; format: functional; how it was run: as §1
smiles,measurement,setting,value
Cc1nn(C)c(C)c1S(=O)(=O)N1CCC2(CC1)SCCS2,pIC50,[1],< 5.00
same,inhibition,[2],86%
Cc1c(S(=O)(=O)N2CCC3(CC2)OCCS3)cnn1C,pIC50,[1],< 5.00
same,inhibition,[2],83%
Cc1nn(C)c(C)c1S(=O)(=O)N1CCC2(CC1)OCCS2,pIC50,[3],< 5.00
same,Activity,[4],55%
same,pKi,[5],5.57
same,pIC50,[6],< 5.00
same,Activity,[7],37%
same,pIC50,[8],< 5.00
same,Activity,[9],61%
same,pIC50,[1],5.21 to 5.41
same,IC50,[1]; read-out: pIC50 (converted),0.661 µM
same,Activity,[10],12.6%
same,Activity,[11],55%
same,Activity,[12],16%
same,Imax,[2],50 to 88%
same,pIC50,[13],< 5.00
Cn1cnc(S(=O)(=O)N2CCC3(CC2)OCCS3)c1,inhibition,[2],inactive
Cn1cc(S(=O)(=O)N2CCC3(CC2)OCCS3)cn1,pIC50,[1],< 5.00
same,inhibition,[2],27%
Cc1nn(C)c(C)c1S(=O)(=O)N1CCC2(CCCO2)CC1,pIC50,[1],< 5.00
same,inhibition,[2],37%
CCN(C(=O)Cn1cc(-c2ccccc2)c(N2CCOCC2)n1)c1cccc(C)c1,inhibition,[14],40%
same,pIC50,[1],< 5.00
O=S(=O)(c1cc(F)c(F)c(F)c1)N1CCC2(CC1)OCCS2,pIC50,[1],< 5.00
same,inhibition,[2],55%
Cc1nn(C)c(C)c1S(=O)(=O)N1CCC2(CC1)OCCO2,pIC50,[1],< 5.00
same,inhibition,[2],45%
COc1ccc([C@@]23c4ccccc4C(=O)N2CCN3C(=O)c2cc(F)c(F)c(F)c2)cc1C,pIC50,[3],< 4.52
same,pIC50,[6],< 4.52
same,pIC50,[8],< 4.52
same,pIC50,[1],6.61
same,pIC50,[13],< 4.52
O=S(=O)(c1ccc(F)c(Cl)c1)N1CCC2(CC1)OCCS2,pIC50,[1],< 5.00
same,inhibition,[2],83%
Fc1cc(F)cc(-c2nnc(Cc3nc(-c4ccc5c(c4)OCO5)no3)o2)c1,pIC50,[3],6.03
same,pIC50,[6],5.55
same,pIC50,[1],5.29
same,Imax,[2],70%
same,pIC50,[13],< 5.00
Cc1nn(C)cc1S(=O)(=O)N1CCC2(CC1)OCCS2,inhibition,[2],inactive
O=S(=O)(c1cc(F)cc(F)c1)N1CCC2(CC1)OCCS2,pIC50,[1],< 5.00
same,inhibition,[2],62%
Cc1noc(C)c1S(=O)(=O)N1CCC2(CC1)OCCS2,pIC50,[1],< 5.00
same,inhibition,[2],40%
Cc1noc(C)c1CCc1nnc2scc(-c3ccc(Cl)cc3)n12,inhibition,[14],40%
same,pIC50,[1],< 5.00
